From ChEMBL document CHEMBL3822447, “4-(1,2-diarylbut-1-en-1-yl)isobutyranilide derivatives as inhibitors of topoisomerase II” (2016) come the findings set out here.

Each structure is given as a SMILES string.

Holding throughout (format): functional
A short description of test [1]: Cytotoxicity against human OVCAR5 cells assessed as cell growth inhibition after 72 hrs by MTS assay. As to conditions: OVCAR-5, 72 h. In short, it runs like this:
(§1)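 Cells grown in RPMI1640 with 10% FBS and 2 mM glutamine at 37°C, 5% CO2; plated at 15 000 cells/mL, treated with compounds 72 h after plating, and survival read by MTS after a further 72 h; dose-response curves plotted.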

The test system of another test is HeLa. Description: Cytotoxicity against human HeLa cells assessed as cell growth inhibition after 72 hrs by trypan blue assay. In short, it runs like this: (§2)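 HeLa (F-12 HAM) and MCF-7 (DMEM) kept in medium with 10% heat-inactivated FCS plus antibiotics; 4-5×10^4 cells/well seeded, compounds added after 24 h at various concentrations, then 72 h more. Viable cells counted by trypan blue; GI50 is the concentration giving 50% fewer cells than control. Mean ± SD from at least three independent experiments.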

A further test relates to MCF7. Description: Cytotoxicity against human MCF7 cells assessed as cell growth inhibition after 72 hrs by trypan blue assay. As to conditions: MCF7, 72 h. In short, it runs like this:
as §2

The subject of a further test is A2780. The test is described as follows: Cytotoxicity against human A2780 cells assessed as cell growth inhibition after 72 hrs by MTS assay. As to conditions: A2780, 72 h. In short, it runs like this:
as §1
(In general: Tetrazolium assays rely on reduction of a dye to a coloured formazan, in cell work by metabolically active cells.)

The GI50 is the concentration giving 50% growth inhibition. On to `CC/C(=C(\c1ccc(NC(=O)C(C)C)cc1)c1ccc(OC)cc1)c1ccc(Cl)cc1Cl`, for which the GI50 in test [1] is greater than 50 µM; with HeLa, 5.5 µM; in the test with MCF7, 13.2 µM; with A2780, 8.2 µM.
On to `CC/C(=C(\c1ccccc1)c1ccc(N)cc1)c1ccccc1`, for which the GI50 in test [1] was greater than 50 µM; in the test with HeLa it was greater than 30 µM; in the test on MCF7, greater than 30 µM; with A2780 it was greater than 50 µM.
On to `CC/C(=C(/c1ccc(NC(=O)C(C)C)cc1)c1ccc(OC)cc1)c1ccccc1`, for which the GI50 in test [1] was greater than 50 µM; in the test with HeLa, greater than 30 µM; in the test with MCF7, greater than 30 µM; in the test with A2780, greater than 50 µM.
Consider `CC/C(=C(/c1ccccc1)c1ccc(NC(=O)C(C)C)cc1)c1ccc(Cl)cc1Cl`, for which the GI50 in test [1] was greater than 50 µM; in the test with HeLa it was 8.2 µM; in the test on MCF7, 17.5 µM; in the test on A2780 it was greater than 50 µM.
On to `CC/C(=C(/c1ccccc1)c1ccc(NC(=O)C(C)C)cc1)c1ccc(OCc2ccccc2)cc1`, for which the GI50 in test [1] was greater than 50 µM; in the test with HeLa it was greater than 30 µM; in the test with MCF7 it was greater than 30 µM; with A2780 it was greater than 50 µM.
As to `CC/C(=C(\c1ccc(NC(=O)C(C)C)cc1)c1ccc(OC)cc1)c1ccc(O)cc1`, the GI50 in test [1] amounted to 23.6 µM; in the test with HeLa it was 3.7 µM; with MCF7, 9 µM; with A2780, 5.7 µM.
The like results for `CC/C(=C(\c1ccccc1)c1ccc(NC(=O)C(C)C)cc1)c1ccccc1` were, in that order, greater than 50 µM, greater than 30 µM, greater than 30 µM and greater than 50 µM.
On to `CC/C(=C(/c1ccccc1)c1ccc(NC(=O)C(C)C)cc1)c1ccccc1`, for which the GI50 in test [1] was greater than 50 µM; with HeLa, 28.1 µM; in the test on MCF7, greater than 30 µM; with A2780, 31.6 µM.
The like results for `CC/C(=C(\c1ccc(NC(=O)C(C)C)cc1)c1ccc(OC)cc1)c1ccccc1` were, in that order, greater than 50 µM, 10.1 µM, 27.9 µM and 17.4 µM.
The matching figures for `CC/C(=C(\c1ccc(O)cc1)c1ccc(NC(=O)C(C)C)cc1)c1ccc(Cl)cc1Cl`: 28.8 µM, 8.7 µM, 12.5 µM and 15.7 µM.
The like results for `CC/C(=C(/c1ccc(O)cc1)c1ccc(NC(=O)C(C)C)cc1)c1ccccc1` were, in that order, greater than 50 µM, 9.9 µM, 16.4 µM and 32.6 µM.
With `CC/C(=C(/c1ccc(NC(=O)C(C)C)cc1)c1ccc(OC)cc1)c1ccc(OCc2ccccc2)cc1`, the GI50 is greater than 50 µM in test [1], 4.2 µM in the test on HeLa, 29 µM in the test on MCF7 and greater than 50 µM with A2780.
On to `CC/C(=C(/c1ccc(O)cc1)c1ccc(NC(=O)C(C)C)cc1)c1ccc(Cl)cc1Cl`, for which the GI50 was found to be 32.3 µM in test [1], 20.3 µM in the test on HeLa, 26.6 µM in the test on MCF7 and 28.1 µM in the test with A2780.
The like results for `CC/C(=C(\c1ccccc1)c1ccc(NC(=O)C(C)C)cc1)c1ccc(OCc2ccccc2)cc1` were, in that order, greater than 50 µM, 10.2 µM, greater than 30 µM and 8.8 µM.
The matching figures for `CC/C(=C(\c1ccccc1)c1ccc(NC(=O)C(C)C)cc1)c1ccc(O)cc1`: 8.7 µM, 3.8 µM, 8.1 µM and 3.7 µM.
The matching figures for `CC/C(=C(\c1ccc(NC(=O)C(C)C)cc1)c1ccc(OC)cc1)c1ccc(OCc2ccccc2)cc1`: greater than 50 µM, greater than 30 µM, greater than 30 µM and greater than 50 µM.
`CC/C(=C(\c1ccc(O)cc1)c1ccc(NC(=O)C(C)C)cc1)c1ccccc1`: the GI50 in test [1] was found to be 42 µM; in the test with HeLa, 9.9 µM; in the test on MCF7, 14.7 µM; in the test on A2780, 34 µM.
